For orientation: IC50 means the concentration that gives 50% inhibition. The Cmax is the highest concentration seen after dosing. In general, half-life refers to how long it takes for the measured level to halve. For orientation: AUC(0-inf) means total exposure, with the tail of the curve extrapolated. The term Tmax denotes the time at which the peak concentration occurs. As usually defined, the Kp is the ratio of the level in a tissue or fluid to that in plasma or blood.

The subject of series [1] is Plasmodium falciparum. The series is described as follows: Antimalarial activity against chloroquine-resistant Plasmodium falciparum W2 infected in O-positive human RBC assessed as [3H]-hypoxanthine incorporation after 48 hrs by scintillation counting in presence of BSA. In kind it is functional, organism-based.
The test system of series [2] is Plasmodium falciparum. The series is described as follows: Antimalarial activity against chloroquine-sensitive Plasmodium falciparum D6 infected in O-positive human RBC assessed as [3H]-hypoxanthine incorporation after 48 hrs by scintillation counting in presence of BSA. The format is functional, organism-based.
Series [3] has as its system Plasmodium falciparum. Nature of the series: Antimalarial activity against chloroquine-resistant Plasmodium falciparum W2 infected in O-positive human RBC assessed as [3H]-hypoxanthine incorporation after 48 hrs by scintillation counting. In kind it is functional, organism-based. Summed up: (§1)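 Growth inhibition in vitro by [3H]-hypoxanthine uptake in parasitized RBCs; dose-response runs to derive IC50.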

For series [4], the system named is Plasmodium falciparum. The series is described as follows: Antimalarial activity against chloroquine-sensitive Plasmodium falciparum D6 infected in O-positive human RBC assessed as [3H]-hypoxanthine incorporation after 48 hrs by scintillation counting. The format is functional, organism-based. The method in brief: as §1
Series [5] can be described thus: Cytotoxicity against human HFF1 cells at 10 uM after 72 hrs by SRB assay. In kind it is cell-based. The following applies: hff-1, 72 h. Summed up:
(§2)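 Human foreskin fibroblasts (HFF-1) were seeded at 20,000 cells per plate, incubated with compound at 10 or 50 μM for 72 h, and read by sulforhodamine B assay.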
On the technique in general: In SRB staining, fixed cells bind dye roughly in proportion to their protein.

Series [6] in a line: Cytotoxicity against human HFF1 cells at 50 uM after 72 hrs by SRB assay. As to conditions: hff-1, 72 h. The format is cell-based. Summed up: as §2
A further series has as its system Plasmodium knowlesi. The series is described as follows: Antimalarial activity against Plasmodium knowlesi infected in rhesus monkey RBC assessed as [3H]-hypoxanthine incorporation after 12 hrs by scintillation counting. The format is functional, organism-based. Summed up: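 Dose-response assay of in vitro parasite growth and replication in red blood cells, read as [³H]-hypoxanthine uptake. IC50 values were derived, with the error given as standard deviation.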

Series [7] concerns Plasmodium falciparum. The series is described as follows: Antimalarial activity against chloroquine-resistant Plasmodium falciparum W2 infected in O-positive human RBC assessed as aberrant form of ring-stage parasites at 546.94 ng/mL after 28 to 48 hrs by Giemsa staining-based microscopic analysis. The format is functional, organism-based.
For series [8], the system named is Plasmodium falciparum. Nature of the series: Antimalarial activity against chloroquine-resistant Plasmodium falciparum W2 infected in O-positive human RBC assessed as aberrant form of trophozoite-stage parasites at 546.94 ng/mL after 28 to 48 hrs by Giemsa staining-based microscopic analysis. The format is functional, organism-based.
In series [9] the test system is Plasmodium falciparum. The series is described as follows: Antimalarial activity against chloroquine-resistant Plasmodium falciparum W2 infected in O-positive human RBC assessed as parasitemia at 546.94 ng/mL after 48 hrs by Giemsa staining-based microscopic analysis. The format is functional.
For series [10], the system named is Plasmodium falciparum. The series is described as follows: Antimalarial activity against chloroquine-resistant Plasmodium falciparum W2 infected in O-positive human RBC assessed as ring-stage parasites at 546.94 ng/mL after 48 hrs by Giemsa staining-based microscopic analysis (reference value: 87.9%). In kind it is functional.
For series [11], the system named is Plasmodium falciparum. Nature of the series: Antimalarial activity against chloroquine-resistant Plasmodium falciparum W2 infected in O-positive human RBC assessed as trophozoite-stage parasites at 546.94 ng/mL after 48 hrs by Giemsa staining-based microscopic analysis (reference value: 4.2%). The format is functional.
The test system of series [12] is Plasmodium falciparum. Nature of the series: Antimalarial activity against chloroquine-resistant Plasmodium falciparum W2 infected in O-positive human RBC assessed as schizont-stage parasites at 546.94 ng/mL after 48 hrs by Giemsa staining-based microscopic analysis (reference value: 8.05%). In kind it is functional.
A short description of series [13]: Cmax in mouse RBC at 30 mg/kg, po QD. The format is ADME, organism-based, Erythrocyte. More on the design: dose 30 mg/kg, route oral. The following applies: red blood cells (RBC). The method in brief: (§3)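 Mice were dosed orally once daily at 30 mg/kg for five days. Drug levels were followed over time in plasma and in red blood cells on day 1 and on day 5 of dosing.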

Series [14] can be described thus: Half life in mouse RBC at 30 mg/kg, po QD. In kind it is ADME, organism-based, Erythrocyte. Also noted: dose 30 mg/kg, route oral. As to conditions: red blood cells (RBC). Summed up: as §3
Series [15] is described as follows: Apparent volume of distribution during terminal phase in mouse RBC at 30 mg/kg, po QD. The format is ADME, organism-based, Erythrocyte. More on the design: dose 30 mg/kg, route oral. The following applies: red blood cells (RBC), read-out: Vz/F. The method in brief: as §3
Series [16] can be described thus: AUC (0 to infinity) in mouse RBC at 30 mg/kg, po QD. The format is ADME, organism-based, Erythrocyte. More on the design: time infinity, dose 30 mg/kg, route oral. As to conditions: red blood cells (RBC). Summed up:
as §3

Series [17] is described as follows: Tmax in mouse plasma at 30 mg/kg, po QD. Also noted: dose 30 mg/kg, route oral. In kind it is ADME, organism-based. Summed up: as §3
A short description of series [18]: Cmax in mouse plasma at 30 mg/kg, po QD. In kind it is ADME, organism-based. More on the design: dose 30 mg/kg, route oral. Summed up: as §3
The nature of series [19]: Half life in mouse plasma at 30 mg/kg, po QD. The format is ADME, organism-based. Also noted: dose 30 mg/kg, route oral. Summed up:
as §3

Another series has as its system Plasma. The series is described as follows: Apparent volume of distribution during terminal phase in mouse plasma at 30 mg/kg, po QD. The format is ADME, organism-based. More on the design: dose 30 mg/kg, route oral. As to conditions: in vivo. Summed up:
as §3

Series [20] in a line: AUC (0 to infinity) in mouse plasma at 30 mg/kg, po QD. In kind it is ADME, organism-based. Also noted: time infinity, dose 30 mg/kg, route oral. Summed up:
as §3

A short description of series [21]: Ratio of drug uptake in mouse RBC to mouse plasma at 30 mg/kg, po QD. In kind it is ADME, organism-based. Also noted: dose 30 mg/kg, route oral. The following applies: red blood cells (RBC) / plasma. Summed up: as §3

Activity calls are given as the source filed them. No cut-off for these calls is given here.

On to `CCCCCCCCCCCCC[C@H](O)C[C@H](O)C(C)(C)NC` (racemic), for which the half-inhibitory concentration (IC50) in the series with Plasmodium falciparum [1] was found to be 0.25 µM; with Plasmodium falciparum [2] it was 0.7 µM.

As to `CCCCCCCCCCCCC[C@H](O)C[C@@H](O)[C@H](C)NC`, the IC50 in the series with Plasmodium falciparum [3] stood at 8.1 µM; in the series on Plasmodium falciparum [4], 14.6 µM. The Activity result in series [5] is on record as “Non-toxic”; in series [6], “Toxic”.

Regarding `CCCCCCCC(F)(F)CCCCC[C@H](O)C[C@H](O)[C@H](C)N`, the IC50 worked out at 5.6 µM in the series on Plasmodium falciparum [3] and 12.7 µM in the series with Plasmodium falciparum [4]. Further, the Activity entry in [5] is reported as “Non-toxic”; in [6], “Toxic”.

As for `CCCCCCCCCCCCC[C@H](O)C[C@@H](O)[C@H](C)N`, the IC50 turned out to be 9.2 µM with Plasmodium falciparum [3], 17.8 µM in the series with Plasmodium falciparum [4] and 20.3 µM with Plasmodium knowlesi. For the same molecule, the figures for the Activity result in series [5] and in series [6] were “Non-toxic” and “Toxic”, respectively.

With `CCCCCCCCCCCCC[C@@H](O)C[C@H](O)C1(N)CC1` (racemic), the IC50 in the series with Plasmodium falciparum [1] came to 7.2 µM; with Plasmodium falciparum [2], 11.2 µM.

As for `CCCCCCCCCCCCC[C@H](O)C[C@H](O)[C@H](C)NC`, the half-maximal inhibitory concentration (IC50) in the series on Plasmodium falciparum [3] is 1.6 µM; with Plasmodium falciparum [4], 4.7 µM; with Plasmodium knowlesi, 1.7 µM; with Plasmodium falciparum [1], 0.9 µM; in the series on Plasmodium falciparum [2], 1.7 µM. The Activity result in series [5] is “Non-toxic”; in [6], “Toxic”; in the series with Plasmodium falciparum [9], 1.3%; in the series with Plasmodium falciparum [10], 41.9%; in the series with Plasmodium falciparum [11], 39.2%; with Plasmodium falciparum [12], 18.9%. In addition, the outcome in the series with Plasmodium falciparum [7] and with Plasmodium falciparum [8] was Active.

With `CCCCCCCCCCCCC[C@H](O)C[C@H](O)[C@H](C)N(C)C`, the figures for the IC50 in the series with Plasmodium falciparum [3], in the series with Plasmodium falciparum [4] and with Plasmodium knowlesi were 4.4 µM, 7 µM and 6.8 µM, respectively. Moreover, the Activity entry in series [5] was “Non-toxic”; in [6], “Toxic”.

Consider `CCCCCCCC(F)(F)CCCCC[C@H](O)C[C@H](O)[C@H](C)NC`, for which the IC50 in the series on Plasmodium falciparum [3] stood at 2.4 µM; in the series with Plasmodium falciparum [4] it was 7.3 µM. The Activity entry was “Non-toxic” in series [5] and “Toxic” in series [6].

On to `CCCCCCCCCCCCC[C@@H](O)C[C@H](O)[C@H](C)N`, for which the IC50 in the series with Plasmodium falciparum [3] worked out at 8.2 µM; in the series on Plasmodium falciparum [4], 12.7 µM; in the series with Plasmodium knowlesi, 17.6 µM. The Activity result in [5] was “Non-toxic”; in [6] it was “Toxic”.

With `CCCCCCCCCCCCCCCC(=O)N[C@@H](C)[C@@H](O)C[C@@H](O)CCCCCCCCCCCCC`, the result in the series with Plasmodium falciparum [3], in the series with Plasmodium falciparum [4] and in the series with Plasmodium knowlesi was inactive. In addition, the Activity result in series [5] was “Non-toxic”; in series [6], “Toxic”.

As to `CCCCCCCCCCCCC[C@H](O)C[C@H](O)C(C)(C)N` (racemic), the IC50 was found to be 4.7 µM with Plasmodium falciparum [1] and 5.2 µM in the series with Plasmodium falciparum [2].

As to `CCCCCCCCCCCCCC(O)C/C(=N\O)C(C)(C)N` (racemic), the IC50 in the series with Plasmodium falciparum [1] was determined as 10 µM; in the series with Plasmodium falciparum [2], 7.44 µM.

For the molecule `CCCCCCCCCCCCC[C@H](O)C[C@H](O)[C@@H]1CCCN1`, the IC50 is 4.4 µM in the series on Plasmodium falciparum [3], 9.7 µM in the series on Plasmodium falciparum [4] and 6.3 µM in the series with Plasmodium knowlesi. For the same molecule, the Activity entry was “Non-toxic” in series [5] and “Toxic” in series [6].

As to `CCCCCCCCCCCCCC(O)CC(=O)C(C)(C)N` (racemic), the IC50 in the series on Plasmodium falciparum [1] is 2.6 µM; in the series with Plasmodium falciparum [2], 2.5 µM.

Consider `O[C@@H](c1cc(C(F)(F)F)nc2c(C(F)(F)F)cccc12)[C@H]1CCCCN1` (relative stereo) [(S,R)-MEFLOQUINE], for which the IC50 was determined as 0.04 µM with Plasmodium knowlesi and 0.0004 µM in the series on Plasmodium falciparum [1].

Turning to `CCCCCCCCCCCCC[C@@H](O)C[C@H](O)C(C)(C)N` (racemic), the IC50 in the series on Plasmodium falciparum [1] was determined as 7.4 µM; with Plasmodium falciparum [2] it was 4.1 µM.

Take `CCCCCCCCCCCCC[C@H](O)C[C@H](O)[C@H](C)NC(C)=O`: the figures for the IC50 in the series with Plasmodium falciparum [3] and in the series on Plasmodium falciparum [4] were 13.1 µM and 11.1 µM, respectively. The outcome in the series with Plasmodium knowlesi was inactive. Moreover, the Activity result in series [5] is given as “Non-toxic”; in series [6], “Toxic”.

As for `CCCCCCCCCCCCC[C@H](O)C[C@H](O)[C@H](C)N` [ENIGMOL], the IC50 came to 7.4 µM in the series on Plasmodium falciparum [3]; 12.6 µM in the series with Plasmodium falciparum [4]; 10.5 µM in the series on Plasmodium knowlesi; 9.2 µM in the series with Plasmodium falciparum [1]; 5.3 µM with Plasmodium falciparum [2]. Further, the figures for the Activity result in series [5] and in [6] were “Non-toxic” and “Toxic”, respectively. The Cmax in series [13] was 3300 nM; in series [18], 1100 nM. In addition, the half-life was 8.9 h in [14] and 10.7 h in series [19]. The Vd/F in [15] was found to be 25 L/kg. Moreover, the values for the AUC(0-inf) in [16] and in [20] were 50.7 µM·h and 14.4 µM·h, respectively. Besides, the Tmax in series [17] was found to be 2 h. Besides, in the series with Plasma, the Vz/F is 4.4 L/kg. Moreover, the Kp in [21] worked out at 3.

With `CCCCCCCCCCCCC[C@H](O)C[C@H](O)C1(N)CC1` (racemic), the values for the IC50 in the series on Plasmodium falciparum [1] and in the series on Plasmodium falciparum [2] were 9.9 µM and 5.5 µM, respectively.

Source of the values: ChEMBL document CHEMBL2034950, “Sphingolipid analogues inhibit development of malaria parasites” (ACS Med Chem Lett, 2012).
